From PubChem BioAssay
Compounds with a hit are over-represented: about 3.4% of the library has one in this group of screens.
TAAR1 antagonist = human TAAR1 antagonists, primary screen, Fluo-8 calcium fluorescence, CHO RD-HGA16 cells; hit rate 1.5% among 360,000; inhibition, % at 3 µM; antagonist; Trace amine-associated receptor 1 (Homo sapiens), Q96RJ0;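 active means inhibition above a per-plate cutoff, the mean inhibition of test compounds on that plate plus 3 SD, cut at about 49% in these data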;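 further: 0% = DMSO plus EC80 beta-PEA response and 100% = DMSO alone without agonist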
Target sequence (Q96RJ0 whole entry, looked up): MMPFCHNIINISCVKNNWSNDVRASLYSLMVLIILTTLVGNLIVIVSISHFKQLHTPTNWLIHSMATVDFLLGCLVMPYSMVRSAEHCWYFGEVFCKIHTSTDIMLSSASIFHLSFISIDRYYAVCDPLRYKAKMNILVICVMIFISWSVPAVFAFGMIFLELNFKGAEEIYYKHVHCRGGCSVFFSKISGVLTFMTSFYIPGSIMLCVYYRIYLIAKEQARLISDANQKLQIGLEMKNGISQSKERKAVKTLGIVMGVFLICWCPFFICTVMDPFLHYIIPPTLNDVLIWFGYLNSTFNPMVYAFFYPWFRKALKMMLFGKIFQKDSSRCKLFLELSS
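Assay system: CHO-derived RD-HGA16 cells stably expressing human TAAR1 plus Gα16. Timing: 140 s kinetic read after compound, 140 s after agonist. Technique: kinetic Fluo-8 calcium fluorescence measurement. Measure: % inhibition of agonist calcium response.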
M1 PAM = human M1 muscarinic receptor positive allosteric modulators, primary screen, CHO-K1 cells, Fluo-8 calcium fluorescence, 1536-well. Muscarinic acetylcholine receptor M1 (Homo sapiens), P11229. hit rate 0.088% among 360,000. activation, % at 3 µM. AID 588819, 2011. CHO-K1 hM1, ACh EC20; 0% = ACh EC20, 100% = maximal ACh; in the data active means activation above about 19%, passing the limit was not always enough
CHRM1 agonist = human M1 muscarinic receptor agonists, primary screen, Fluo-8 calcium fluorescence, CHO-K1 cells, HTS; hit rate 0.33% among 360,000; CHO-K1 hM1, agonist mode; 0% DMSO, 100% acetylcholine EC100; Muscarinic acetylcholine receptor M1 (Homo sapiens), P11229; activation, % at 3 µM; AID 588814, 2011;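 active means activation above the run's mean compound activation plus 3 SD, cut at about 16% in these data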;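 further: peak over basal fluorescence ratio within a 140 s kinetic read after compound addition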
TAAR1 ag = human TAAR1 agonists, primary screen, Fluo-8 calcium fluorescence, CHO RD-HGA16 cells | AID 624467, 2012 | hit rate 0.99% among 360,000 | activation, % at 3 µM | vehicle wells 0%, saturating PEA agonist 100%;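 active means activation above the mean activation of all test compounds in the run plus 3 SD, cut at about 38% in these data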
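System: CHO-derived RD-HGA16 cells with stable Gα16 and human TAAR1 / Times: 17-24 h plating, Fluo-8 75 min 37 °C, 30 min RT / Technique: calcium-sensitive Fluo-8 signal, excitation 470-495, emission 515-575 nm / Measure: % activation relative to PEA EC100 response / Benchmarks: DMSO and PEA EC100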
CHRM1 antagonist = human M1 muscarinic receptor antagonists, primary screen, CHO-K1 cells, Fluo-8 calcium fluorescence, 1536-well; hit rate 1.3% among 360,000; CHO-K1 hM1, ACh EC80 antagonist; inhibition, % at 3 µM; Muscarinic acetylcholine receptor M1 (Homo sapiens), P11229;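 active means percent inhibition above its own plate's cutoff, namely the mean of that plate's compound wells plus 3 SD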;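 further: peak over basal fluorescence ratio during 140 s after agonist addition; 0% = ACh EC80 plus DMSO and 100% = DMSO alone without agonist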
The depositor's hits bear a star; . = no result given.

SMILES	TAAR1 antagonist	M1 PAM	CHRM1 agonist	TAAR1 ag	CHRM1 antagonist
CC(C)(C)OC(=O)CNC(=O)c1nc[nH]c1C(=O)NCc1ccccc1	3.5	6.2	-0.7	9.1	-3.1
COC(=O)[C@]12CCCCC=C1N(Cc1ccc3c(c1)OCO3)C(=O)[C@H](CC(=O)NCCCCc1ccccc1)C2	23.2	.	.	1.1	.
CCNC(=O)N(C)[C@H]1C[C@H]2c3[nH]c4c(-c5ccccc5)cccc4c3CCN2C(=O)[C@H]1[C@H](C)O	18.4	.	.	3.5	.
CCN(CC)c1ccc(CNc2nnnn2C)cc1	-8.8	-30.1	-9.8	3.7	60.4*
CCOC(=O)C1CCCN(C(=O)c2cccc(S(=O)(=O)N(C)c3ccc(C)cc3)c2)C1 (stereo unspecified)	12.0	-13.0	-0.9	15.4	37.4*
COC(=O)C1=C(C)N(Cc2cccc(C(F)(F)F)c2)C(=NCc2ccc(C(F)(F)F)cc2)NC1c1ccccc1C(F)(F)F (stereo unspecified)	-17.5	.	.	1.0	.
COc1cc(Cl)ccc1OC1(C)CCN(Cc2cccn2-c2nccs2)C1 (stereo unspecified)	-18.8	-6.8	-5.8	4.3	-5.4
CC(=O)c1cccc(NC(=O)C2CCCN(S(C)(=O)=O)C2)c1 (stereo unspecified)	-6.5	6.1	9.1	8.1	-8.2
COc1ccccc1N(CC(=O)NCCSCc1ccccc1)S(C)(=O)=O	-13.9	7.3	-0.8	9.3	-7.3
CC(CC(=O)N1CCN(c2ccccc2)CC1)S(=O)(=O)c1ccc2c(c1)NC(=O)CO2 (stereo unspecified)	53.4*	-3.4	2.8	16.6	6.9
Cc1ccccc1Nc1nc(N)nc(COC(=O)c2ccc(O)cc2)n1	14.2	11.7	18.7*	22.4	-5.8
FC(F)(F)c1ccc2c(c1)n(Cc1ccccc1)c1[n+]2CCCCC1	-18.4	-24.7	-8.7	4.3	49.1*
CCOC(=O)C1=C(C(=O)OCC)C2N(Cc3ccc(C#N)cc3)c3ccccc3[C@@]23C[C@@H](C(=O)OC)N(S(=O)(=O)c2ccc(C)cc2)C3=N1 (stereo partly specified)	-29.7	.	.	0.7	.
CCCCCCCCCCCCCCCC[n+]1ccc(C(N)=O)cc1	41.0	-13.6	-6.4	36.3	18.0
CC(C)[C@@H](C)/C=C/[C@@H](C)[C@H]1CC[C@@H]2[C@]1(C)CCC1[C@]23C=C[C@]2(C[C@@H](O)CC[C@]12C)N(C(=O)Cc1ccccc1)O3 (stereo partly specified)	-0.5	.	.	0.4	.
CN(C(=O)c1ccc(NC(=O)Cc2ccc(NC(=O)C3CCN(C(=O)C4CC4)CC3)cc2)cc1)C1CCCC1	1.4	27.0*	3.9	0.7	-27.1
CCCCNc1c2c3c(cccc3n(C)c1=O)C(=O)c1ccccc1-2	.	-23.2	140.6*	.	74.7*
OCCNc1nc(Nc2ccc(Br)cc2)nc2ccccc12	60.4*	.	.	65.2*	.
O=C(CSc1cccc(C(F)(F)F)c1)Nc1ccc(N2CCOCC2)cc1	10.2	4.8	-3.0	4.4	-6.0
Cc1ccccc1C(=O)N1CCN(c2ccc(NC(=S)NC(=O)c3ccco3)cc2)CC1	61.6*	-9.0	11.9	11.4	14.7
Cc1ccc(-c2nc(CSCC(=O)N3CCN(c4ccccn4)CC3)c(C)o2)cc1	36.9	-26.9	-3.3	3.4	32.7*
CCCCN1CCCCC1(C)C(=O)NCc1cccs1 (stereo unspecified)	7.0	10.2	-5.0	-0.2	-8.9
CCC(=O)N(Cc1cc(=O)[nH]c2ccccc12)c1ccccc1	5.0	-21.7	-6.9	-4.0	31.2*
Cc1ccc(C(=O)NNC(=O)c2ccccc2O)cc1S(=O)(=O)N1CCCCC1	7.4	-0.5	-0.4	3.3	1.6
O=C(CN1CCN(Cc2ccc3c(c2)OCO3)CC1)c1c[nH]c2ccccc12	1.6	-1.4	-5.8	38.1*	5.8
SMILES	TAAR1 antagonist	M1 PAM	CHRM1 agonist	TAAR1 ag	CHRM1 antagonist
CC(=O)c1c(C)oc2ccc(NS(=O)(=O)c3ccc(F)cc3C)cc12	8.5	-16.9	5.2	7.2	28.4*
CN(CC(=O)Nc1ccc(Cl)c(C(F)(F)F)c1)C(=O)C1CCCO1 (stereo unspecified)	6.3	6.0	0.4	16.1	-5.5
Cc1cccn2c(=O)c(/C=C(\C#N)C(N)=O)c(N3CCN(Cc4ccc5c(c4)OCO5)CC3)nc12	16.0	-26.6	-7.6	4.2	70.2*
C(=C\c1ccccc1)/CN1CCN(C(c2ccccc2)c2nnnn2C2CCCC2)CC1 (stereo unspecified)	-22.4	-22.8	-4.6	0.8	53.9*
CCNC1=C(Cl)C(=O)c2ccccc2C1=O	-24.5	4.5	-7.0	6.2	-1.4
CC(C)[C@H](N)C(=O)N[C@H](C(=O)N1CCC2CCN(Cc3ccccc3)CC21)C(C)C (stereo partly specified)	8.1	.	.	2.7	.
CCc1cccc2c(C(=O)COC(=O)[C@@H]3CC(O)CN3S(=O)(=O)c3ccccc3[N+](=O)[O-])c[nH]c12 (stereo partly specified)	56.3*	-10.4	0.2	10.7	22.5
COC(=O)[C@]12C[C@H](CC(=O)N3CCN(C(=O)c4ccco4)CC3)C(=O)N(Cc3ccccc3)C1=C[C@H](C(C)C)O[C@@H]2C1CC1	-16.6	.	.	0.5	.
O=C(NCC1CCCO1)c1cccs1 (stereo unspecified)	-2.5	18.9*	-2.8	8.5	-18.9
C=CCSc1nsc(NC(=O)Nc2ccc(F)cc2)n1	42.6	-12.6	4.8	10.1	30.7*
CN(Cc1ccccc1)Cc1cc(=O)oc2ccc3ccccc3c12	6.8	-13.1	-4.7	0.3	3.2
O=C(COc1ccc2ccc(=O)oc2c1)NCCc1c[nH]c2ccc(F)cc12	35.8	-9.8	3.0	10.3	10.8
CC(C)CCC(C)NC(=O)CN1C(=O)NC(C)(c2ccc3ccccc3c2)C1=O (stereo unspecified)	-9.7	13.0	24.6*	1.6	-5.1
CN1CCCC(C#CC(O)(c2ccccc2)c2ccccc2)C1 (stereo unspecified)	-11.1	-34.9	-13.5	8.3	98.6*
Nc1nc2c(ncn2[C@@H]2O[C@H](C(=O)N[C@H](Cc3ccccc3)C(=O)NC3CCCCC3)[C@@H](O)[C@H]2O)c(=O)[nH]1	-18.7	.	.	3.2	.
CCc1nc2ccc(C(=O)NCCNC(C)=O)cn2c1N(CCC(C)C)CCN(C)C	-18.3	-1.2	-4.3	1.2	-3.2
CC(=O)c1cccc(NC(=O)c2ccoc2C)c1	6.8	0.6	-3.0	5.7	4.7
COc1ccc(OC)c(NC(=O)CCN2CCN(CCO)CC2)c1	-10.3	8.8	-4.2	1.5	-8.0
CCOc1ccc(-c2nc(CSCC(=O)N3CCN(c4cccc(OC)c4)CC3)c(C)o2)cc1	50.5*	-18.8	-1.5	4.8	34.7*
Cc1cc(C)n(C(=O)c2c([N+](=O)[O-])c(C)nn2C)n1	13.5	4.8	-5.2	3.1	-3.9
